According to ChEMBL document CHEMBL3227978, “Azetidine derivatives of tricyclic antidepressant agents” (J Med Chem, 1979):
The source made the active and inactive calls. No cut-off for these calls is given here.

Key:
[1] = Orientative acute toxicity in po dosed ICEM:CET (SPF Caw) mouse administered via gavage measured for 60 mins after drug dosing by Irwin's test; assay type: organism-based; conditions: ICEM:CET (SPF Caw), in vivo
In short: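 Male ICEM:CET (SPF Caw) mice, 18-22 g. Oral gavage, suspended or dissolved in 0.5% Methocel at 0.1 mL/10 g body weight. Doses of at least 25, 50, 100, 200, 400 and 800 mg/kg, four animals per dose. Animals were observed closely for 60 min after dosing during Irwin's symptomatologic test, and an approximate LD50 was estimated.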

[2] = system: Mus musculus; test: Anticonvulsant activity in po dosed ICEM:CET (SPF Caw) mouse assessed as antagonism of pentylenetetrazole-induced flexor-extensor tonic convulsions administered via gavage 30 mins before pentylenetetrazole challenge; assay type: functional; conditions: Mus musculus, ICEM:CET(SPF Caw), po; read-out: ED50
In short: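 Male mice, 18-22 g, dosed orally by gavage in 0.5% Methocel (0.1 mL/10 g), starting at a 50 mg/kg screening dose, then graded doses. Pentylenetetrazole 130 mg/kg ip given 30 min later. Ten mice per dose and for controls. Dose preventing flexor-extensor tonic convulsions in 50% of animals read from dose-response curves (ED50).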

[3] = system: Mus musculus; test: Antidepressant activity in po dosed ICEM:CET (SPF Caw) mouse assessed as antagonism of reserpine-induced blepharospasm administered via gavage 30 mins before reserpine challenge measured 1 hr after reserpine treatment; assay type: functional; conditions: Mus musculus, ICEM:CET(SPF Caw), po; read-out: ED50
In short: (§1)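 Groups of ten male mice (18-22 g), fasted 9 h with water until 2 h pre-test. Oral gavage in 0.5% Methocel at doses below the 25 mg/kg screen, 30 min before reserpine 2.5 mg/kg ip. Blepharospasm scored blind at 1 h, rectal temperature at 4 h. ED50 estimated by eye-fit linear plots on semilogarithmic paper.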

[4] = system: Mus musculus; test: Antidepressant activity in po dosed ICEM:CET (SPF Caw) mouse assessed as antagonism of reserpine-induced hypothermia administered via gavage 30 mins before reserpine challenge measured 4 hrs after reserpine treatment; assay type: functional; conditions: Mus musculus, ICEM:CET(SPF Caw), po; read-out: ED50; in short: as §1
[5] = system: Mus musculus; test: Antidepressant activity in ICEM:CET (SPF Caw) mouse assessed as antagonism of reserpine-induced hypothermia at 25 mg/kg, po administered via gavage 30 mins before reserpine challenge measured 4 hrs after reserpine treatment; assay type: functional, organism-based; parameters: dose 25 mg/kg
In short: (§2)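 Male mice, 18-22 g, groups of ten, housed the evening before with a 9-h fast and water until 2 h before testing. Gavage dosing at 25 mg/kg in 0.5% Methocel, 30 min before reserpine 2.5 mg/kg ip in 0.5% acetic acid. Read blind: blepharospasm scored (Rubin scale) at 1 h, rectal thermocouple temperature at 4 h.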

[6] = system: Mus musculus; test: Antidepressant activity in ICEM:CET (SPF Caw) mouse assessed as antagonism of reserpine-induced blepharospasm at 25 mg/kg, po administered via gavage 30 mins before reserpine challenge measured 1 hr after reserpine treatment; assay type: functional, organism-based; parameters: dose 25 mg/kg; in short: as §2

SMILES	LD50 at 1 h [1] [mg/kg]	ED50 [2] [mg/kg]	ED50 [3] [mg/kg]	ED50 [4] [mg/kg]	Activity [5]	Activity [6]
CNC1CN(C(c2ccccc2)c2ccccc2)C1	200	9.6	3.5	> 25	–	–
CN(C)C1CN(C2c3ccccc3C3(CC3)c3ccccc32)C1	200	24.3	7.2	16.5	–	–
CNC1CN(C2c3ccccc3COc3ccccc32)C1 (stereo not given)	200	21.5	2.6	15	–	–
CNC1CN(C2c3ccccc3CSc3ccc(Cl)cc32)C1 (stereo not given)	400	> 50	> 25	> 25	–	–
CNC1CN(C2c3ccccc3CCc3ccccc32)C1C (stereo not given)	400	25	9	10.5	–	–
CN(C)C1CN(C2c3ccccc3COc3ccccc32)C1 (stereo not given)	100	28.5	5.6	23	–	–
CNC1(C)CN(C2c3ccccc3CCc3ccccc32)C1	200	44.6	> 25	> 25	–	–
CC(C)(C)N1CC(N2c3ccccc3CCc3ccc(Cl)cc32)C1	–	–	–	–	inactive	inactive
CC(C)NC1CN(C2c3ccccc3CCc3ccccc32)C1	200	23.3	6.5	8.5	–	–
CNC1CN(C2c3ccccc3CSc3ccc(OC)cc32)C1 (stereo not given)	400	> 50	21.8	> 25	–	–
CN1CC(N2c3ccccc3CCc3ccccc32)C1	–	–	–	–	inactive	inactive
c1ccc2c(c1)CCc1ccccc1C2N1CCNCC1	50	> 50	24	> 25	–	–
c1ccc2c(c1)CCc1ccccc1N2CC1CNC1	–	–	–	–	inactive	inactive
CC(C)(C)NC1CN(C2c3ccccc3CCc3ccccc32)C1	400	28.7	> 25	> 25	–	–
CN(C)C1CN(C2c3ccccc3COc3ccc(Cl)cc32)C1 (stereo not given)	100	> 50	> 25	> 25	–	–
CNC1CN(C2c3ccccc3CCc3ccc(OC)cc32)C1 (stereo not given)	200	> 50	14	> 25	–	–
CNC1CN(C2CCCCc3ccccc32)C1 (stereo not given)	400	48	> 25	> 25	–	–
CNCC1CN(C2c3ccccc3CCc3ccccc32)C1	200	> 50	> 25	> 25	–	–
CNC1CN(C2c3ccccc3COc3ccc(Cl)cc32)C1 (stereo not given)	100	15.4	> 25	> 25	–	–
CC(Cc1ccccc1)NC1CN(C2c3ccccc3CCc3ccccc32)C1 (stereo not given)	> 800	> 50	> 25	> 25	–	–
c1ccc2c(c1)Sc1ccccc1N2C1CNC1	–	–	–	–	inactive	inactive
CN(C(N)=O)C1CN(C2c3ccccc3CCc3ccccc32)C1	400	> 12.5	> 12.5	12.5	–	–
C#CC(C)(C)NC1CN(C2c3ccccc3CCc3ccccc32)C1	> 800	19.6	9	> 25	–	–
c1ccc2c(c1)COc1ccccc1N2C1CNC1	–	–	–	–	inactive	inactive
CNC1CN(C2c3ccccc3CSc3ccccc32)C1 (stereo not given)	200	14.7	12	> 25	–	–
C#CCN(CC#C)C1CN(C2c3ccccc3CCc3ccccc32)C1	> 800	38	> 25	21	–	–
CC(C)(C)N1CC(N2c3ccccc3COc3ccccc32)C1	–	–	–	–	inactive	inactive
CNC1CN(C2c3ccccc3C=Cc3ccccc32)C1	200	> 50	> 25	> 25	–	–
